# According to ChEMBL document CHEMBL1153422, “N6-Cycloalkyl- and N6-bicycloalkyl-C5'(C2')-modified adenosine derivatives as high-affinity and selective agonists at the human A1 adenosine receptor with antinociceptive effects in mice” (J Med Chem, 2009):
# Active and inactive are the calls of the source. The rule behind the calls is not given here.
# Assays:
# [1] = target: Adenosine receptor A2a (Homo sapiens, UniProt P29274); test: Displacement of [3H]NECA from human recombinant adenosine A2A receptor expressed in CHO cells; assay type: cell-based
# Chain of Adenosine receptor A2a (P29274 whole entry): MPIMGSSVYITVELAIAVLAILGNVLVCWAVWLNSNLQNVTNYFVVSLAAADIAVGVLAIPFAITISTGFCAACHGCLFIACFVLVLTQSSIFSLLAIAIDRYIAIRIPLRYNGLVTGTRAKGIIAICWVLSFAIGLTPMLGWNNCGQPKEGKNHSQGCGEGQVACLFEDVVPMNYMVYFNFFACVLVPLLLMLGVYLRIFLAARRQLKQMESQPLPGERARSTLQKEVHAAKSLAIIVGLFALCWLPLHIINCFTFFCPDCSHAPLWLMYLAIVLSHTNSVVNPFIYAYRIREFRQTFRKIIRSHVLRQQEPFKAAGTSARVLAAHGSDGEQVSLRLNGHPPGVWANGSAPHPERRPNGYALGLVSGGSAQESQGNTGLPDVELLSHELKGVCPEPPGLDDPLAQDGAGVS
# Procedure, shortened: (§1)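 Competition binding on membranes from CHO cells stably transfected with individual human adenosine receptor subtypes; radioligands 1 nM [3H]CCPA (A1), 30 nM [3H]NECA (A2A), 1 nM [3H]HEMADO (A3); Ki from nonlinear curve fitting; selectivity as Ki ratio.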
# [2] = target: T1, Adenosine receptor A1 (Homo sapiens, UniProt P30542); test: Displacement of [3H]CCPA from human recombinant adenosine A1 receptor expressed in CHO cells; assay type: cell-based
# T1 sequence (P30542 whole entry): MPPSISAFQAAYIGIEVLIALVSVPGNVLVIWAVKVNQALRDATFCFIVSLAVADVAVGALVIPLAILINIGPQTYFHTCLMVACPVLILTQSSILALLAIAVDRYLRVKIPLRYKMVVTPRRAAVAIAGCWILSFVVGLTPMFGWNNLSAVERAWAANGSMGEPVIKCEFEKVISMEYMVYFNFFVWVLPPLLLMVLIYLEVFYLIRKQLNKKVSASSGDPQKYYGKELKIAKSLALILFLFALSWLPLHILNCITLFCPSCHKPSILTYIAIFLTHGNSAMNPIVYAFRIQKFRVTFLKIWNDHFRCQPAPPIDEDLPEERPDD
# [3] = target: Adenosine receptors; A1 & A3 (Homo sapiens) (UniProt P30542+P0DMS8); test: Selectivity of Ki for human recombinant adenosine A3 receptor to Ki for human recombinant adenosine A1 receptor; procedure, shortened: as §1
# [4] = target: T2, Adenosine receptor A3 (Homo sapiens) (UniProt P0DMS8); test: Antagonist activity at human recombinant adenosine A3 receptor expressed in CHO cells assessed as inhibition of forskolin-stimulated adenylyl cyclase activity; assay type: functional, cell-based
# T2 sequence (whole entry): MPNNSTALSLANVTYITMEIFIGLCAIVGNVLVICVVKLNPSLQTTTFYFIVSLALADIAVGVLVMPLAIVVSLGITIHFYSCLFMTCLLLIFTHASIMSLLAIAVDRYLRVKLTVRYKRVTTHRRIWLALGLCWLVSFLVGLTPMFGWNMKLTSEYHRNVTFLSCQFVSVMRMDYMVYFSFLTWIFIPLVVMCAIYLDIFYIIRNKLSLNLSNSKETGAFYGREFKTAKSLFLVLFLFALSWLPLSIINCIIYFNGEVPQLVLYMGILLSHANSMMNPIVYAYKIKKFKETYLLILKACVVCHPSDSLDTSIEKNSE
# [5] = species: Homo sapiens; test: Selectivity of Ki for human recombinant adenosine A2A receptor to Ki for human recombinant adenosine A1 receptor; procedure, shortened: as §1
# [6] = target: T3, Adenosine receptor A1 (Homo sapiens) (UniProt P30542); test: Agonist activity human recombinant adenosine A1 receptor expressed in CHO cells assessed as inhibition of forskolin-stimulated adenylyl cyclase activity; assay type: functional, cell-based
# T3 sequence (whole entry): T1 sequence (P30542 whole entry)
# Procedure, shortened: (§2)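 CHO cells stably transfected with human receptor (A1 or A3); cyclase activity stimulated by 10 µM forskolin taken as 100%; percentage activity remaining after agonist-mediated inhibition reported; means ± SEM of three independent experiments.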
# [7] = target: T4, Adenosine receptor A2b (Homo sapiens, UniProt P29275); test: Agonist activity at human adenosine A2B receptor expressed in CHO cells assessed as inhibition of NECA-stimulated adenylyl cyclase activity; assay type: functional, cell-based
# T4 sequence (P29275 whole entry): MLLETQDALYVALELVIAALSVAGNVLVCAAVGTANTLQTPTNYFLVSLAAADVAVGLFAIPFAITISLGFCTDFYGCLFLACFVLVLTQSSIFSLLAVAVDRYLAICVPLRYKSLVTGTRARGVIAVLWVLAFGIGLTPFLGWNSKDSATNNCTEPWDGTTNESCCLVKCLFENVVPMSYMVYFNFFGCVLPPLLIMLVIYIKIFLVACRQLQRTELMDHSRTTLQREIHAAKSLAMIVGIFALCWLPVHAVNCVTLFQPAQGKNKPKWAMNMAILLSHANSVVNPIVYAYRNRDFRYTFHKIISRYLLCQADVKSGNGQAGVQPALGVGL
# Procedure, shortened: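 Membranes from CHO cells stably expressing human A2B receptor; inhibition of NECA-stimulated adenylyl cyclase activity measured, IC50 converted to Ki; curves fitted by nonlinear regression.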
# [8] = target: T5, Adenosine receptor A3 (Homo sapiens, UniProt P0DMS8); test: Displacement of [3H]HEMADO from human recombinant adenosine A3 receptor expressed in CHO cells; assay type: cell-based; procedure, shortened: as §1
# T5 sequence (P0DMS8 whole entry): T2 sequence (whole entry)
# [9] = system: Mus musculus; test: Analgesic activity in mouse assessed as reduction of formalin-induced late nociceptive behavior at 2 mg/kg, ip administered 10 mins before formalin challenge measured every 5 mins for 60 mins in presence of adenosine A1 receptor antagonist DPCPX; assay type: functional, organism-based; set-up: dose 2 mg/kg
# Procedure, shortened: (§3)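 Mice, n = 8-10 per group, randomly assigned; drug or vehicle (0.9% NaCl) given i.p. 10 min before 1.25% formalin in saline (30 µL) into dorsal hind paw; DPCPX 3 mg/kg i.p. co-administered where stated. Lifting, licking, shaking, flinching timed every 5 min for 60 min; early phase 0-7 min, late 15-60 min; mean ± SEM.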
# [10] = system: Mus musculus; test: Analgesic activity in mouse assessed as reduction of formalin-induced early nociceptive behavior at 2 mg/kg, ip administered 10 mins before formalin challenge measured every 5 mins for 60 mins in presence of adenosine A1 receptor antagonist DPCPX; assay type: functional, organism-based; set-up: dose 2 mg/kg; procedure, shortened: as §3
# [11] = target: T2, Adenosine receptor A3 (Homo sapiens); test: Agonist activity human recombinant adenosine A3 receptor expressed in CHO cells assessed as inhibition of forskolin-stimulated adenylyl cyclase activity; assay type: functional, cell-based; procedure, shortened: as §2
# [12] = system: Mus musculus; test: Analgesic activity in ip dosed mouse assessed as reduction of formalin-induced late nociceptive behavior administered 10 mins before formalin challenge measured every 5 mins for 60 mins; assay type: functional, organism-based; procedure, shortened: as §3
# [13] = Lipophilicity log P of the compound; assay type: physicochemical; conditions: octanol/water
Compound,Ki [1] [nM],Ki [2] [nM],Ratio Ki [3],Activity [4],Ratio Ki [5],Activity [6],Ki [7] [nM],Ki [8] [nM],Activity [9],Activity [10],Activity [11],Activity [12],logP [13]
O[C@@H]1[C@H](O)[C@@H](CCl)O[C@H]1n1cnc2c(NC3CCCC3)ncnc21,837,0.59,637,Active,1470,Active,3210,376,–,–,–,–,–
O[C@@H]1[C@H](O)[C@@H](CCl)O[C@H]1n1cnc2c(NC3CCCC3)nc(Cl)nc21,2160,1.56,267,–,1380,Active,4830,417,–,–,–,–,–
O[C@@H]1[C@H](O)[C@@H](CSc2ccccc2F)O[C@H]1n1cnc2c(NC3CCCC3)ncnc21,5170,64.7,5,–,80,–,> 10000,296,–,–,–,–,–
O[C@@H]1[C@H](O)[C@@H](CSc2ccccc2F)O[C@H]1n1cnc2c(NC3CCCC3)nc(Cl)nc21,2190,258,2,–,8,–,> 10000,479,–,–,–,–,–
C[C@@]1(O)[C@H](O)[C@@H](CCl)O[C@H]1n1cnc2c(NC3CCCC3)nc(Cl)nc21,16200,12.8,237,–,1770,–,> 10000,3030,–,–,–,–,–
C[C@@]1(O)[C@H](O)[C@@H](CSc2ccccc2F)O[C@H]1n1cnc2c(NC3CCCC3)nc(Cl)nc21,> 100000,2150,0.5,–,> 47,–,> 10000,1150,–,–,–,–,–
O[C@@H]1[C@H](O)[C@@H](CSc2ccccc2F)O[C@H]1n1cnc2c(NC3CCOC3)ncnc21 (some centres not stated),18900,250,3,–,76,–,> 10000,746,–,–,–,–,–
C[C@@]1(O)[C@H](O)[C@@H](CCl)O[C@H]1n1cnc2c(NC3CCCC3)ncnc21,> 100000,28.4,237,–,> 3520,–,> 10000,6740,–,–,–,–,–
C[C@@]1(O)[C@H](O)[C@@H](CSc2ccccc2F)O[C@H]1n1cnc2c(NC3CCCC3)ncnc21,> 100000,1680,0.9,–,> 60,–,> 10000,1440,–,–,–,–,–
CCCn1c(=O)c2[nH]c(C3CCCC3)nc2n(CCC)c1=O,–,–,–,–,–,–,–,–,inactive,inactive,–,–,–
OC[C@H]1O[C@@H](n2cnc3c(NC4CCCC4)ncnc32)[C@H](O)[C@@H]1O,–,–,–,–,–,–,–,–,–,–,Active,–,–
O[C@@H]1[C@H](O)[C@@H](CCl)O[C@H]1n1cnc2c(NC3CC4CCC3C4)ncnc21 (mixture of isomers),1340,–,–,Active,–,Active,2740,1290,–,–,–,Dose-dependent effect,1.04
C[C@@]1(O)[C@H](O)[C@@H](CCl)O[C@H]1n1cnc2c(NC3CC4CCC3C4)ncnc21 (mixture of isomers),24000,9.13,1270,–,2630,–,> 10000,11600,–,–,–,–,–
C[C@@]1(O)[C@H](O)[C@@H](CSc2ccccc2F)O[C@H]1n1cnc2c(NC3CC4CCC3C4)ncnc21 (mixture of isomers),> 100000,1060,3,–,> 94,–,> 10000,3480,–,–,–,–,–
C[C@@]1(O)[C@H](O)[C@@H](CSc2ccccc2F)O[C@H]1n1cnc2c(NC3CC4CCC3C4)nc(Cl)nc21 (mixture of isomers),> 100000,2970,1.5,–,> 34,–,> 10000,4350,–,–,–,–,–
C[C@@]1(O)[C@H](O)[C@@H](CO)O[C@H]1n1cnc2c(NC3CC4CCC3C4)nc(Cl)nc21 (mixture of isomers),11800,6.96,645,–,1700,–,> 10000,4490,–,–,–,–,–
OC[C@H]1O[C@@H](n2cnc3c(NC4CC5CCC4C5)ncnc32)[C@H](O)[C@@H]1O (mixture of isomers),1270,0.54,187,–,2350,Active,4930,101,–,–,Active,–,-0.14
OC[C@H]1O[C@@H](n2cnc3c(NC4CC5CCC4C5)nc(Cl)nc32)[C@H](O)[C@@H]1O (mixture of isomers),797,0.71,182,–,1120,Active,> 10000,129,–,–,–,–,–
O[C@@H]1[C@H](O)[C@@H](CCl)O[C@H]1n1cnc2c(NC3CC4CCC3C4)nc(Cl)nc21 (mixture of isomers),2050,1.61,875,–,1270,Active,> 10000,1410,–,–,–,–,–
C[C@@]1(O)[C@H](O)[C@@H](CCl)O[C@H]1n1cnc2c(NC3CC4CCC3C4)nc(Cl)nc21 (mixture of isomers),31600,9.16,644,–,3450,–,> 10000,5900,–,–,–,–,–
C[C@@]1(O)[C@H](O)[C@@H](CO)O[C@H]1n1cnc2c(NC3CC4CCC3C4)ncnc21 (mixture of isomers),8780,4.09,616,–,2150,Active,> 10000,2520,–,–,–,–,–
